According to ChEMBL document CHEMBL1944607, “7-Substituted-pyrrolo[3,2-d]pyrimidine-2,4-dione derivatives as antagonists of the transient receptor potential ankyrin 1 (TRPA1) channel: a promising approach for treating pain and inflammation” (Bioorg Med Chem, 2012):
The source made the active and inactive calls. The rule behind the calls is not given here.

Legend:
[1] = target: Transient receptor potential cation channel subfamily A member 1 (Rattus norvegicus) (UniProt Q6RI86); test: Antagonist activity at Sprague-Dawley rat TRPA1 expressed in rat DRG neurons assessed as inhibition of acrolein-induced calcium influx at 3 uM after 40 mins by fluorescence analysis; assay type: functional
Summary of the method: (§1)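 DRG neurons came from male Sprague–Dawley rats (100 g). Ganglia were digested in HBSS with collagenase 1A (2 mg/ml) and trypsin (1 mg/ml) for 35 min at 37 °C, dissociated through 23–25 G needles in medium with 10% FBS and 10% horse serum, then filtered and centrifuged. Neurons were loaded with Fura-2 AM for 40 min at 37 °C in HEPES buffer (pH 7.4). F340/F380 was recorded under acrolein with antagonist present. %inhibition is mean ± SEM from ≥20 neurons across three experiments; IC₅₀ comes from a variable-slope sigmoidal fit.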

[2] = target: Transient receptor potential cation channel subfamily A member 1 (Rattus norvegicus, UniProt Q6RI86); test: (§2) Antagonist activity at Sprague-Dawley rat TRPA1 expressed in rat DRG neurons assessed as inhibition of acrolein-induced calcium influx after 40 mins by fluorescence analysis; assay type: functional; summary of the method: as §1
[3] = target: T1, Transient receptor potential cation channel subfamily A member 1 (Homo sapiens, UniProt O75762); test: Antagonist activity at human TRPA1 expressed in human IMR90 cells assessed as inhibition of acrolein-induced calcium influx after 40 mins by fluorescence analysis
[4] = target: T1, Transient receptor potential cation channel subfamily A member 1; test: Antagonist activity at human TRPA1 expressed in human IMR90 cells assessed as inhibition of acrolein-induced calcium influx at 3 uM after 40 mins by fluorescence analysis; assay type: functional, cell-based; details: IMR-90
[5] = target: Transient receptor potential cation channel subfamily V member 1 (Rattus norvegicus) (UniProt O35433); test: Antagonist activity at Sprague-Dawley rat TRPV1 expressed in rat DRG neurons assessed as inhibition of capsaicin-induced calcium influx after 40 mins by fluorescence analysis; assay type: functional
[6] = target: Transient receptor potential cation channel subfamily A member 1 (Rattus norvegicus) (UniProt Q6RI86); test: Antagonist activity at Sprague-Dawley rat TRPA1 expressed in rat DRG neurons assessed as inhibition of acrolein-induced calcium influx at 30 uM after 40 mins by fluorescence analysis; assay type: functional; summary of the method: as §1
[7] = target: T1, Transient receptor potential cation channel subfamily A member 1; test: Antagonist activity at human TRPA1 expressed in human IMR90 cells assessed as inhibition of acrolein-induced calcium influx at 30 uM after 40 mins by fluorescence analysis; assay type: functional, cell-based; details: IMR-90
Summary of the method: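 IMR90 fetal lung fibroblasts, which constitutively express human TRPA1, were grown in DMEM with 10% FBS and 2 mM L-glutamine at 37 °C under 5% CO₂, then plated on glass coverslips to 60% confluence. Cells were loaded with Fura-2 AM for 40 min at 37 °C in HEPES buffer (pH 7.4, 0.1% BSA). Single-cell F340/F380 ratio was recorded during acrolein challenge in the presence of antagonist. %inhibition is mean ± SEM from ≥25 cells across three experiments; IC₅₀ (with CI) comes from a variable-slope sigmoidal fit.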

[8] = target: Transient receptor potential cation channel subfamily A member 1 (Rattus norvegicus) (UniProt Q6RI86); test: as §2; assay type: functional; summary of the method: as §1
[9] = target: T1, Transient receptor potential cation channel subfamily A member 1; details: IMR-90, 1 uM
[10] = target: T1, Transient receptor potential cation channel subfamily A member 1; test: Antagonist activity at human TRPA1 expressed in CHO cells assessed as inhibition of calcium influx; assay type: functional, cell-based

T1 sequence (O75762 whole entry): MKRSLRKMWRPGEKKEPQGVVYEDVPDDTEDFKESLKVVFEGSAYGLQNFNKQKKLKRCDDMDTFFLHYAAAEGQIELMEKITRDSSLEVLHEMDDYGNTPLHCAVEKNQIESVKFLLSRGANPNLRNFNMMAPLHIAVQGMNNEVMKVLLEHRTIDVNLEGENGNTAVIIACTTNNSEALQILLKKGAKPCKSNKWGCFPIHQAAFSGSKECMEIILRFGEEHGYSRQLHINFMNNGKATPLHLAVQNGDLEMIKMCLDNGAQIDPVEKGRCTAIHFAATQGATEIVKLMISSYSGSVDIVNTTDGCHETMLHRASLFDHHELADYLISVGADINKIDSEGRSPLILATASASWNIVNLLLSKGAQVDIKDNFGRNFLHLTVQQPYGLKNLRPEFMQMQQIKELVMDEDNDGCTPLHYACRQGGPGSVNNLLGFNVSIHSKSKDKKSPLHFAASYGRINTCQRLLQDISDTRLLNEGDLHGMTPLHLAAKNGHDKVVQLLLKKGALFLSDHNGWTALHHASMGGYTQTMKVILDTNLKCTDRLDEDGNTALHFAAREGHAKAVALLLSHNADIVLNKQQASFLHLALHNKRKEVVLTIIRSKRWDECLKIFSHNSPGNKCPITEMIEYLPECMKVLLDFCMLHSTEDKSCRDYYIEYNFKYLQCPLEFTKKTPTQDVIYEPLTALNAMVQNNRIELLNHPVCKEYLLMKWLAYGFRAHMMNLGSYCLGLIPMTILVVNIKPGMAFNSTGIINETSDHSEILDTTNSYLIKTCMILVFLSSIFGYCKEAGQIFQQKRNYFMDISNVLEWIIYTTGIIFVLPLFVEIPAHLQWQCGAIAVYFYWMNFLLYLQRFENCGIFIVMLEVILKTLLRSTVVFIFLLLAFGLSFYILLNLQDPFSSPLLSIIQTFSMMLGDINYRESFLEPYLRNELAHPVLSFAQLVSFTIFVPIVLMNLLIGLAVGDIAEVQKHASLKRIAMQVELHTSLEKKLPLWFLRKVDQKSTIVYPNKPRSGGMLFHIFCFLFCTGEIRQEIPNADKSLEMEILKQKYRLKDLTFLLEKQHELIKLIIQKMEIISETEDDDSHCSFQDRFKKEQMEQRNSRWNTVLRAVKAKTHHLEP
Chain of Transient receptor potential cation channel subfamily A member 1 (Rattus norvegicus, UniProt Q6RI86) (Q6RI86 whole entry): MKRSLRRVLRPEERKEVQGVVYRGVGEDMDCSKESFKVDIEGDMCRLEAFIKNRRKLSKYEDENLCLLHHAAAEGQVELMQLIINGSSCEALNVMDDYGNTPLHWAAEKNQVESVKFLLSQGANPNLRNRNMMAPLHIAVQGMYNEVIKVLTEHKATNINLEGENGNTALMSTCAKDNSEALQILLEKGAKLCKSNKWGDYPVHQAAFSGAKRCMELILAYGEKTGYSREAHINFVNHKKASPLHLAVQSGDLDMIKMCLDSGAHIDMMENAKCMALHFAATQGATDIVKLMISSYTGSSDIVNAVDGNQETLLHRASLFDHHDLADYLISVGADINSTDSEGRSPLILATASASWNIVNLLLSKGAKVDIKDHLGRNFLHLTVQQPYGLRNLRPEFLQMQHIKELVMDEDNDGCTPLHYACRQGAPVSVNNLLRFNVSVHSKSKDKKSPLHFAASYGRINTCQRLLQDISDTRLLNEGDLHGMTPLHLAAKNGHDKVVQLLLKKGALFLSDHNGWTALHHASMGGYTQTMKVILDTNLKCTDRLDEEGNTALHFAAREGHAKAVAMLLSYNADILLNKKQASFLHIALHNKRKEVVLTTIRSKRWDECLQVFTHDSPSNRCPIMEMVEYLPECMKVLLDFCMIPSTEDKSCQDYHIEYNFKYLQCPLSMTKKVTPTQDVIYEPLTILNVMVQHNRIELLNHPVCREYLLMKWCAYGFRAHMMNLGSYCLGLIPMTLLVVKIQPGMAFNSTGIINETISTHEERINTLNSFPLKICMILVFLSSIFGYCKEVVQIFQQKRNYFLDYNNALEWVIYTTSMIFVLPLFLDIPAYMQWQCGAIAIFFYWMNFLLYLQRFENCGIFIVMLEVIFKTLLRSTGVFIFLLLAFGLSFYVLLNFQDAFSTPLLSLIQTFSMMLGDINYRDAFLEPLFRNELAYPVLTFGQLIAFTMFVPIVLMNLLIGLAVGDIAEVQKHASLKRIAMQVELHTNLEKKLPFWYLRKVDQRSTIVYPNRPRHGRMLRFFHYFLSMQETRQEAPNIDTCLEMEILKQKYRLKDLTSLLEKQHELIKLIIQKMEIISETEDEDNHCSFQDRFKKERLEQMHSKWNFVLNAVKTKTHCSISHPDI
Chain of Transient receptor potential cation channel subfamily A member 1 (Rattus norvegicus) (Q6RI86 whole entry): as above
Chain of Transient receptor potential cation channel subfamily V member 1 (Rattus norvegicus) (O35433 whole entry): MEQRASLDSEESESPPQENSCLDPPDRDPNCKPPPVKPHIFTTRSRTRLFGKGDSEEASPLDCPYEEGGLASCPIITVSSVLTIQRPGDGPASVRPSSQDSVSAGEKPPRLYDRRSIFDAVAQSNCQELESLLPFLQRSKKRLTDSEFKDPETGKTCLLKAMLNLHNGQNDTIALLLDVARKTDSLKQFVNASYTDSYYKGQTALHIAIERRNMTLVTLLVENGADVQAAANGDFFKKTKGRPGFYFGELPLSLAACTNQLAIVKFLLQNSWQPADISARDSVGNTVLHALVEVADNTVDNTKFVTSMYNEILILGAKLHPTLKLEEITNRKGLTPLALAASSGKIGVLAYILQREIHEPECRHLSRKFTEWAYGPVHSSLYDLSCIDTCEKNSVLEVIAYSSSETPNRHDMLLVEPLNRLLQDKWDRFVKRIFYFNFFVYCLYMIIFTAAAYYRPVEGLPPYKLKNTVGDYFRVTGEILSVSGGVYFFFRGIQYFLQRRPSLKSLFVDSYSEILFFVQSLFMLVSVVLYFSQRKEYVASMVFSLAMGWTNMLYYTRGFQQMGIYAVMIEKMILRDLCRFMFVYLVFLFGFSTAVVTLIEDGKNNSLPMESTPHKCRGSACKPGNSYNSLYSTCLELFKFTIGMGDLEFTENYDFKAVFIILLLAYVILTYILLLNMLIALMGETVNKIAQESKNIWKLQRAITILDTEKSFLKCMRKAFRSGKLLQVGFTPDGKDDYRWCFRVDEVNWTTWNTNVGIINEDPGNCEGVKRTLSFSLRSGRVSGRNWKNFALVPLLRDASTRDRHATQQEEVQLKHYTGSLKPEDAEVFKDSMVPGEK

| inhibition [1] | inhibition [6] | inhibition [7] | Compound | other results |
| --- | --- | --- | --- | --- |
| 45.2% | 90.1% | 98.9% | CC(=C\c1ccc(Cl)cc1)/C(C)=N/O [AP18 5] | IC50 [2]: 3400 nM; IC50 [3]: 2200 nM; inhibition [4]: 69.1%; inhibition [5]: inactive |
| 10.7% | 95.8% | – | Cn1c(=O)c2c(ccn2CC(=O)Nc2ccc(C(C)(C)C)cc2)n(C)c1=O | – |
| – | – | < 50% | Cn1c(=O)c2c(ccn2CC(=O)Nc2nc(-c3ccccc3)cs2)n(C)c1=O | – |
| 94.4% | 97.1% | 99% | CCCCc1ccc(NC(=O)Cn2ccc3c2c(=O)n(C)c(=O)n3C)cc1 | IC50 [3]: 1100 nM; inhibition [4]: 93.5% |
| – | – | < 50% | Cn1c(=O)c2c(ccn2CC(=O)Nc2ccc(F)cc2F)n(C)c1=O | – |
| – | – | < 50% | Cn1c(=O)c2c(ccn2CC(=O)Nc2ccc(F)c(F)c2)n(C)c1=O | – |
| 58.3% | 80.2% | – | Cn1c(=O)c2c(ccn2CC(=O)Nc2nc(-c3ccc(C(F)(F)F)cc3)cs2)n(C)c1=O | – |
| – | – | < 50% | Cc1ccc(CNC(=O)Cn2ccc3c2c(=O)n(C)c(=O)n3C)cc1 | – |
| 92.4% | 99.4% | – | CCCCCCc1ccc(-c2csc(NC(=O)Cn3ccc4c3c(=O)n(C)c(=O)n4C)n2)cc1 | – |
| 36.8% | 99.5% | – | Cn1c(=O)c2c(ccn2CC(=O)Nc2ccc(OC(F)(F)F)cc2)n(C)c1=O | – |
| – | – | < 50% | Cn1c(=O)c2c(ccn2CC(=O)NCc2ccccc2)n(C)c1=O | – |
| 58.8% | 99.7% | 99.1% | Cn1c(=O)c2c(ccn2CC(=O)Nc2ccc(C(F)(F)F)cc2)n(C)c1=O | IC50 [2]: 2800 nM; inhibition [8]: Dose-dependent effect; inhibition [9]: 88.7%; IC50 [3]: 400 nM; inhibition [4]: 99%; inhibition [5]: inactive |
| – | – | < 50% | Cn1c(=O)c2c(ccn2CC(=O)Nc2cccc(I)c2)n(C)c1=O | – |
| – | – | < 50% | Cn1c(=O)c2c(ccn2CC(=O)Nc2ccc(SC(F)(F)F)cc2)n(C)c1=O | – |
| – | – | < 50% | Cn1c(=O)c2c(ccn2CC(=O)NCCCc2ccccc2)n(C)c1=O | – |
| – | – | < 50% | CC(C)c1ccc(NC(=O)Cn2ccc3c2c(=O)n(C)c(=O)n3C)cc1 | – |

| inhibition [1] | inhibition [6] | inhibition [7] | Compound | other results |
| --- | --- | --- | --- | --- |
| – | – | < 50% | COc1ccc(NC(=O)Cn2ccc3c2c(=O)n(C)c(=O)n3C)cc1 | – |
| – | – | < 50% | CCN(CC)S(=O)(=O)c1ccc(NC(=O)Cn2ccc3c2c(=O)n(C)c(=O)n3C)cc1 | – |
| – | – | < 50% | Cn1c(=O)c2c(ccn2CC(=O)NC23CC4CC(CC(C4)C2)C3)n(C)c1=O | – |
| 35.5% | 93.3% | – | CCCCCCc1ccc(NC(=O)Cn2ccc3c2c(=O)n(C)c(=O)n3C)cc1 | – |
| – | – | < 50% | Cn1c(=O)c2c(ccn2CC(=O)Nc2ccc(C3CCCCC3)cc2)n(C)c1=O | – |
| 80.6% | 99.6% | 99.3% | Cn1c(=O)c2c(ccn2CC(=O)Nc2nc(-c3ccc(F)c(C(F)(F)F)c3)cs2)n(C)c1=O | IC50 [2]: 1300 nM; inhibition [8]: Dose-dependent effect; IC50 [3]: 1300 nM; inhibition [4]: 76.1%; inhibition [5]: inactive |
| 80.7% | 99.8% | 97.5% | CC(C)c1ccc(NC(=O)Cn2cnc3c2c(=O)n(C)c(=O)n3C)cc1 | IC50 [2]: 2100 nM; inhibition [4]: 73.2%; inhibition [5]: inactive |
| – | – | < 50% | Cn1c(=O)c2c(ccn2CC(=O)Nc2ccc(S(=O)(=O)NCc3ccccc3)cc2)n(C)c1=O | – |
| – | – | < 50% | Cn1c(=O)c2c(ccn2CC(=O)NCCc2ccccc2)n(C)c1=O | – |
| 3.6% | 99.2% | 82.8% | Cn1c(=O)c2c(ccn2CC(=O)Nc2nc(-c3ccc(F)cc3)cs2)n(C)c1=O | IC50 [3]: 4100 nM; inhibition [4]: 47.9% |
| – | – | < 50% | Cn1c(=O)c2c(ccn2CC(=O)Nc2ccc(Cl)cc2)n(C)c1=O | – |
| – | – | < 50% | Cn1c(=O)c2c(ccn2CC(=O)Nc2ccc(N3CCOCC3)cc2)n(C)c1=O | – |
| 40.2% | 99.5% | 98.8% | COc1cccc(C2NC(=S)NC3=C2C(=O)c2ccccc23)c1 (centres undefined) | IC50 [2]: 3400 nM; IC50 [10]: 128 nM; IC50 [3]: 1500 nM; inhibition [4]: 83.1%; inhibition [5]: inactive |
| – | – | < 50% | CN(C(=O)Cn1ccc2c1c(=O)n(C)c(=O)n2C)c1ccc(F)cc1 | – |
| 12.4% | 85.4% | – | Cn1c(=O)c2c(ccn2CC(=O)Nc2ccc(I)cc2)n(C)c1=O | – |
| – | – | < 50% | Cn1c(=O)c2c(ccn2CC(=O)Nc2nc(-c3ccc(I)cc3)cs2)n(C)c1=O | – |
